pIC50: −log10 of the molar value. Calls of active or inactive are those of the source. The calls are words filed in the database; no cut-off is given here.
Tests used:
[1] = molecular target: Platelet-derived growth factor receptor (Mus musculus, UniProt P05622+P26618); test: Inhibition of PDGFR autophosphorylation in mouse Swiss 3T3 fibroblast by immunoblotting
In short: (§1)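 PDGFR autophosphorylation in Swiss 3T3 cells was assayed by a previously described method. IC50 was fitted to a six-concentration curve, with duplicate or triplicate determinations.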

[2] = molecular target: Platelet-derived growth factor receptor (Mus musculus) (UniProt P05622+P26618); test: Inhibition of PDGFR autophosphorylation in mouse Swiss 3T3 fibroblast up to 10 ug/ml by immunoblotting; in short: as §1
[3] = molecular target: Receptor-type tyrosine-protein kinase FLT3 (Homo sapiens) (UniProt P36888); test: Inhibition of FLT3 autophosphorylation in human EOL1 cells up to 10 ug/ml by immunoblotting; type: cell-based
FLT3 (Homo sapiens) = test: Inhibition of FLT3 autophosphorylation in human EOL-1 cells up to 10 ug/ml by immunoblotting

Chain of Receptor-type tyrosine-protein kinase FLT3 (Homo sapiens) (P36888 whole entry): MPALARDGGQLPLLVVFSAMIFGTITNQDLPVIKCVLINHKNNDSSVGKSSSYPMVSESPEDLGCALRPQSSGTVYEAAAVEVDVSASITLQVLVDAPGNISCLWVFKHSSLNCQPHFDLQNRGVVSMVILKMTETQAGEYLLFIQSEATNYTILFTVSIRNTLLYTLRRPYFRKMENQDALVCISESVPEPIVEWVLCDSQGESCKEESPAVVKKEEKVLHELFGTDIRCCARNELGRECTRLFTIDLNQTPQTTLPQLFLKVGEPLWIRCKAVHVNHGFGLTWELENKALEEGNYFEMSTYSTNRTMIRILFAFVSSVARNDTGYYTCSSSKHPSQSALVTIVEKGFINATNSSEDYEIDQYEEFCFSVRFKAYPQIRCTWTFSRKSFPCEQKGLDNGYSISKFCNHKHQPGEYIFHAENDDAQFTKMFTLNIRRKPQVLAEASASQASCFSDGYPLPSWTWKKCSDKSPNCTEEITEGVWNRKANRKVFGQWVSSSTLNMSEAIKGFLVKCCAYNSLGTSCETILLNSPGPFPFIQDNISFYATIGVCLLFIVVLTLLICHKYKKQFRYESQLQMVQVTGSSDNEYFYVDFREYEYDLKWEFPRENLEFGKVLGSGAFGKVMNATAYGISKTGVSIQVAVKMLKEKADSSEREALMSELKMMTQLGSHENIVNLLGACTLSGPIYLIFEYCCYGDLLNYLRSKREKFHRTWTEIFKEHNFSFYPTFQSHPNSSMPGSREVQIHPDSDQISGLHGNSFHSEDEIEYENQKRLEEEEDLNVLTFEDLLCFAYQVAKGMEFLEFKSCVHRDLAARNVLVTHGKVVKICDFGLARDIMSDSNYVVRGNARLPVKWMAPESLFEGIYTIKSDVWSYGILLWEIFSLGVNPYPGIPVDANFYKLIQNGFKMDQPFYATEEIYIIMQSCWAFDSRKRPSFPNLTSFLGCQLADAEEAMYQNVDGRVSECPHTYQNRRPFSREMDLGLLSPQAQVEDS

SMILES	pIC50 [1]	Activity [2]	Activity [3]	Activity (FLT3 (Homo sapiens))
Cc1ccccc1C(=O)Nc1cccc(Nc2nc(-c3cccnc3)c[nH]2)c1	6.22	–	–	–
CCc1ccc(NC(=O)c2ccc(C)cc2)cc1Nc1nc(-c2cccnc2)c[nH]1	5.19	–	–	–
Cc1ccc(C(=O)Nc2cccc(Nc3nc(-c4cccnc4)c[nH]3)c2)cc1	6.70	–	–	–
Cc1ccc(NC(=O)c2ccc(CN3CCN(C)CC3)cc2)cc1Nc1nc(-c2cccnc2)c[nH]1	< 5.00	inactive	inactive	–
CCc1ccc([N+](=O)[O-])cc1Nc1nc(-c2cccnc2)c[nH]1	–	inactive	inactive	–
Cc1cccc(C(=O)Nc2ccc(C)c(Nc3nc(-c4cccnc4)c[nH]3)c2)c1	5.66	–	–	–
Cc1ccc(NC(=O)c2ccc(N)cc2)cc1Nc1nc(-c2cccnc2)c[nH]1	< 4.52	inactive	inactive	–
COc1cc(C(=O)Nc2ccc(C)c(Nc3nc(-c4cccnc4)c[nH]3)c2)cc(OC)c1OC	< 5.00	inactive	inactive	–
Cc1ccc(NC(=O)c2ccc(CN3CCN(C)CC3)cc2)cc1Nc1nc(-c2ccccc2)c[nH]1	< 5.00	–	–	–
Cc1ccc(C(=O)Nc2ccc(C)c(Nc3nc(-c4cccnc4)c[nH]3)c2)cc1	6.70	–	inactive	inactive
Cc1ccc(NC(=O)c2ccccc2)cc1Nc1nccc(-c2cccnc2)n1	7.00	–	–	–
Cc1ccc(NC(=O)c2ccccc2)cc1Nc1nc(-c2ccncc2)c[nH]1	< 5.00	–	–	–
CCc1ccc(NC(=O)c2ccccc2)cc1Nc1nc(-c2cccnc2)c[nH]1	5.33	–	–	–
Cc1ccc([N+](=O)[O-])cc1Nc1nc(-c2cccnc2)c[nH]1	–	inactive	inactive	–
O=[N+]([O-])c1cccc(Nc2nc(-c3cccnc3)c[nH]2)c1	–	inactive	inactive	–
CC(=O)Nc1ccc(C)c(Nc2nc(-c3cccnc3)c[nH]2)c1	5.23	–	–	–
Cc1ccc(N)cc1Nc1nc(-c2ccccc2)c[nH]1	–	inactive	inactive	–
Cc1ccc(NC(=O)c2ccc(Cl)cc2)cc1Nc1nc(-c2cccnc2)c[nH]1	6.40	–	inactive	inactive
Cc1ccc(NC(=O)c2ccc([N+](=O)[O-])cc2)cc1Nc1nc(-c2cccnc2)c[nH]1	< 4.52	inactive	inactive	–
Cc1ccc(N)cc1Nc1nc(-c2cccnc2)c[nH]1	–	inactive	inactive	–

SMILES	pIC50 [1]	Activity [2]	Activity [3]	Activity (FLT3 (Homo sapiens))
Cc1ccc(NC(=O)c2ccc(CN3CCN(C)CC3)cc2)cc1Nc1nc(-c2ccncc2)c[nH]1	< 5.00	–	–	–
CC(=O)Nc1ccc(C)c(Nc2nc(-c3ccccc3)c[nH]2)c1	< 4.52	–	–	–
Cc1cccc(C(=O)Nc2cccc(Nc3nc(-c4cccnc4)c[nH]3)c2)c1	6.52	–	–	–
CCc1ccc(NC(=O)c2cccc(C)c2)cc1Nc1nc(-c2cccnc2)c[nH]1	6.52	–	–	–
Cc1ccc([N+](=O)[O-])cc1Nc1nc(-c2ccncc2)c[nH]1	–	inactive	inactive	–
Cc1ccc(NC(=O)c2ccncc2)cc1Nc1nc(-c2cccnc2)c[nH]1	5.74	–	inactive	inactive
Nc1cccc(Nc2nc(-c3cccnc3)c[nH]2)c1	–	inactive	inactive	–
Cc1ccc(N)cc1Nc1nc(-c2ccncc2)c[nH]1	–	inactive	inactive	–
CC(=O)Nc1ccc(C)c(Nc2nccc(-c3cccnc3)n2)c1	4.30	–	–	–
Cc1ccc(NC(=O)c2ccccc2)cc1Nc1nc(-c2cccnc2)c[nH]1	6.52	–	inactive	inactive
CN1CCN(Cc2ccc(C(=O)Nc3cccc(Nc4nc(-c5cccnc5)c[nH]4)c3)cc2)CC1	5.19	–	–	–
CCc1ccc(NC(=O)c2ccccc2C)cc1Nc1nc(-c2cccnc2)c[nH]1	5.80	–	–	–
Cc1ccc(NC(=O)c2ccc(CN3CCN(C)CC3)cc2)cc1Nc1nccc(-c2cccnc2)n1 [IMATINIB]	6.52	–	–	–
CCc1ccc(N)cc1Nc1nc(-c2cccnc2)c[nH]1	–	inactive	inactive	–
Cc1ccc(NC(=O)c2ccccc2C)cc1Nc1nc(-c2cccnc2)c[nH]1	6.22	–	–	–
Cc1ccc(NC(=O)c2ccccc2)cc1Nc1nc(-c2ccccc2)c[nH]1	5.15	–	–	–
CCCCCCCCCCc1ccc(C(=O)Nc2ccc(C)c(Nc3nc(-c4cccnc4)c[nH]3)c2)cc1	< 5.00	inactive	inactive	–
Cc1ccc([N+](=O)[O-])cc1Nc1nc(-c2ccccc2)c[nH]1	–	inactive	inactive	–
COc1ccc(C(=O)Nc2ccc(C)c(Nc3nc(-c4cccnc4)c[nH]3)c2)cc1	< 4.52	inactive	inactive	–
